# Screening data (PubChem)
# Most compounds without a hit are left out; they make up all but 3.1% or so of the library.
# OX1R antag-1: antagonists of human orexin 1 receptor. AID 434989. CHO/OX1R cells, Fluo-8 calcium fluorescence, orexin A. 330,000 compounds, 0.43% hits. O43613. inhibition, % at 5 µM;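 active means inhibition above its plate's threshold, mean inhibition of all tested compounds on the plate plus 3 SD, cut at about 37% in these data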;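 further: 0% = orexin A challenge wells and 100% = SB-334867-A antagonist wells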
# GPR7 antag: antagonists of human GPR7 (neuropeptides B/W receptor 1); GPR7-expressing cells, fluorescence antagonist assay; inhibition, % at 4.4 µM; 290,000 compounds, 1.1% hits; AID 1861; in the data active means inhibition above about 16%, passing the limit was not always enough;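 further: cells stimulated with the agonist NPW; 0% = agonist with vehicle and 100% = vehicle without agonist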
# Target sequence (P48145 whole entry, looked up): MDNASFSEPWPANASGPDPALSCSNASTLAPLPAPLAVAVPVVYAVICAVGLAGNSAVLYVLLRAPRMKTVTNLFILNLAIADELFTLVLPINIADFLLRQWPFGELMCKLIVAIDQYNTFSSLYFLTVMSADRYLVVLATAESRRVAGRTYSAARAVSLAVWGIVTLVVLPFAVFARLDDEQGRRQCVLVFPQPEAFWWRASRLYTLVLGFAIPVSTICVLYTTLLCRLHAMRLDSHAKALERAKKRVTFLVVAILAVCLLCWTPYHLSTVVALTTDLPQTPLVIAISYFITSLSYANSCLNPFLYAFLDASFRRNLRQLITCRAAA
# CHO parental Ca: counter-screen: ATP calcium response change in parental CHO cells; parental CHO-K1, ATP-induced calcium, Fluo-8 fluorescence; inhibition, % at 5.6 µM; 330,000 compounds, 0.63% hits; AID 463079;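 active means inhibition above that plate's mean sample inhibition plus 3 SD, cut at about 26% in these data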;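 further: 0% = ATP-challenged DMSO wells and 100% = DMSO wells without ATP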
#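 Test system: parental CHO cells; detection: calcium-sensitive Fluo-8 fluorescence; evaluation: percent inhibition of calcium signal; also added: ATP as calcium-mobilizing challenge; repeats: one well per compound; control set: ATP-challenged DMSO wells low, unchallenged DMSO wells high; compound: single nominal dose of 5.6 µM per compound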
# GalR3 antagonist: human GalR3 antagonism; O60755; HEK293 GalR3-CNG cAMP membrane potential fluorescence; galR3 body fused to GalR1 C-terminus; inhibition, % at 3 µM; 360,000 compounds, 0.44% hits; AID 651719;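 active means inhibition above the screen-wide average plus 3 SD, cut at about 13% in these data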;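 further: forskolin and galanin both at EC90 stimulate the cells; cAMP rise reported by CNG channel membrane potential dye signal; 0% = forskolin plus galanin with DMSO and 100% = forskolin alone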
# Target sequence (O60755 1-299 limits assumed): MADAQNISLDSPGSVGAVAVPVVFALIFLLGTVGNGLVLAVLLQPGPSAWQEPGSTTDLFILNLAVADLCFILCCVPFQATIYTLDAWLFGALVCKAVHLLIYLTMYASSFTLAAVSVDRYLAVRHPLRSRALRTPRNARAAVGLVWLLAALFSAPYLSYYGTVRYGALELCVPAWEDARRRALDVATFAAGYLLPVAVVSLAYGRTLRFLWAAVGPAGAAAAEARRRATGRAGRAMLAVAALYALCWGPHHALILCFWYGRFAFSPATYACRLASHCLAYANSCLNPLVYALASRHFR
# OX1R antag-2: OX1R (human) antagonism; O43613; OX1R-expressing cells, FRET antagonist read-out; inhibition, % at 6.6 µM; 330,000 compounds, 1.8% hits; in the data active means inhibition mostly above about 38%, no sharp cut-off; inactive means mostly below about 40%;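 further: 0% = agonist challenge alone and 100% = reference antagonist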
# The depositor's hits bear a star; nt = no result given.
SMILES,OX1R antag-1,GPR7 antag,CHO parental Ca,GalR3 antagonist,OX1R antag-2
COc1ccc2cc3cc(C(=O)N4CCCCCC4)oc3nc2c1,2,5,-10,nt,57*
O=C(CCCN1C(=O)/C(=C/c2ccc3c(c2)OCO3)SC1=S)Nc1cccc(C(=O)O)c1,7,12,-17,-2,54*
COc1ccc2cc3cc(C(=O)NCCCN4CCC(C)CC4)oc3nc2c1,-19,-13,-4,nt,46*
CC(NC(=O)CCNS(=O)(=O)c1cccc2nsnc12)c1ccccc1 (stereo not given),-9,-6,-12,-8,69*
COc1ccc(CNC(=O)c2cccc(S(=O)(=O)N3CCN(c4ccc(F)cc4)CC3)c2)cc1,nt,nt,nt,-4,nt
Cc1ccc(S(=O)(=O)N2CCN(C(=O)COC(=O)CCOc3cc(C)ccc3C)CC2)cc1,1,nt,58*,-7,22
CC(=O)Nc1ccc(S(=O)(=O)N(C)Cc2ccccc2)cc1,-1,6,0,-3,20
CCCOc1ccccc1Cn1c(=O)oc2ccc(C)cc21,-12,-2,1,-1,17
Cc1ccc(C2C(C#N)=C(N)Oc3n[nH]c(C)c32)cc1 (stereo not given),1,-14,-5,0,10
CC1CCCC(C)N1C(=O)COC(=O)c1ccc([N+](=O)[O-])o1 (stereo not given),-22,nt,6,0,39*
CCCC(=O)Nc1c2c(nn1-c1ccc(F)cc1)CS(=O)(=O)C2,4,-4,-5,-7,4
C=CS(=O)(=O)N(Cc1ccccc1Br)[C@H](CO)Cc1ccccc1,nt,nt,nt,-2,nt
Cc1ccc(/C=N/NC(=O)CSc2nc3ccccc3[nH]2)o1,7,-5,-12,-5,16
Cc1ccc(NC(=O)CSc2nnc(C)c(=O)n2N)cc1Cl,-12,-1,-1,-5,1
Cc1cccn2c(=O)c3cc(C(=O)NCCN4CCOCC4)c(=N)n(CCCN4CCOCC4)c3nc12,-10,-21,-8,-8,52*
CCN(CC(=O)NCc1cccs1)C(=O)c1ccc(OC)c(OC)c1,-18,nt,-3,-4,5
COc1ccccc1OCC(=O)Nc1oc(-c2ccccc2)c(-c2ccccc2)c1C#N,-24,-10,-13,-4,50*
Cc1cc2c(N=O)c(NO)ccc2[nH]1,-5,-19,-32,nt,62*
C[C@H](CO)N1C[C@H](C)[C@@H](CN(C)Cc2cccc(C(=O)O)c2)OCc2cnnn2CCCC1=O,nt,nt,nt,-6,nt
O=C(CCCNC(=O)c1ccc(Cl)cc1)NCc1ccccc1F,-25,6,-10,-6,23
Cc1ccc(O)c(N=CC2=C(O)c3ccccc3C2=O)c1,-9,-5,-34,-1,64
CCOC(=O)[C@@H]1[C@H]2COc3ccccc3[C@H]2N2C(=O)N(c3ccc(C(F)(F)F)cc3)C(=O)[C@]12C,-16,-1,46*,-3,6
Cc1ccc(C(=O)NCC2CCCN2S(=O)(=O)c2cccs2)cc1C (stereo not given),-18,nt,-7,-5,34*
FC(F)(F)c1cnc(NNC(=S)Nc2ccc(Cl)cc2)c(Cl)c1,8,-15,-7,-2,29
COc1ccc(C=NNc2nc3ccccc3s2)cc1,nt,nt,nt,-5,nt
SMILES,OX1R antag-1,GPR7 antag,CHO parental Ca,GalR3 antagonist,OX1R antag-2
CCOC(=O)C(Cc1ccccc1)NC(=O)CCCC(=O)c1ccccc1 (stereo not given),11,21,47*,-9,16
CC1CCCC(=NNC(=O)C2COc3ccccc3O2)C1 (stereo not given),-12,nt,-1,0,1
Cc1ccc(S(=O)(=O)n2ccc(=O)[nH]2)cc1,-4,-3,5,-3,41
N=C(N)c1ccc(/C=C/c2ccc(C(=N)N)cc2O)cc1,-7,-9,-7,-2,46*
COC(=O)C1=C(C)N(Cc2ccccc2)C(=NCCc2c[nH]c3ccccc23)N[C@H]1c1cccc(C(F)(F)F)c1,67*,nt,38,nt,4
CS(=O)(=O)Nc1ccccc1C(=O)Nc1cc(Cl)cc(Cl)c1,11,-3,19,-7,46*
CCOC(=O)C1=C(COC(=O)c2cc(OC)c(OC)cc2[N+](=O)[O-])NC(=O)NC1C (stereo not given),-18,nt,-18,3,34
CCN1CCN(c2ccc(S(=O)(=O)N3CCCCC3)cc2NC(=O)Cc2c(F)cccc2Cl)CC1,-36,-7,-12,6,-5
CN(c1ccccc1)S(=O)(=O)c1cccc(NC(=O)c2ccc(Cl)c([N+](=O)[O-])c2)c1,62*,nt,64*,-4,44*
COc1ccc(/C=C(\NC(=O)c2ccco2)C(=O)NCCc2nc3ccccc3[nH]2)cc1,32,-18,-23,2,46*
O=C(NN1C(=O)NC2(CCCCC2)C1=O)c1ccc(-c2ccc(Cl)cc2)o1,-13,nt,-38,-2,11
Cn1nc(C(F)(F)F)c(-c2ccc(Br)cc2)c1NC(=O)Nc1ccc(F)cc1F,46*,-12,33,-6,24
COc1ccc(/C=N/Nc2ncnc(Cl)c2N)cc1OC,-4,-8,-3,-1,56*
O=C(CCN1CCN(c2ccccc2)CC1)N/N=C/c1ccc([N+](=O)[O-])o1,-9,-5,-12,5,71*
C=CCNc1nc(-c2cccc(OC)c2O)nc2ccccc12,-8,-22,5,-3,47*
N#Cc1ccc(C(=O)CSc2n[nH]c(=O)n2Cc2ccco2)cc1,-12,-9,2,0,15
O=C(C#Cc1ccccc1)c1cccc([N+](=O)[O-])c1,13,-2,36*,-6,17
S=C(NCC1CCCCC1)Nc1ccc(Oc2ccccc2)cc1,-22,-4,-10,-5,18
O=C(NCC1CCCO1)C1CC(c2ccccc2Cl)=NO1 (stereo not given),-11,-3,-3,0,11
Cc1nc(-c2ccc3c(c2)OCCCO3)cs1,-10,-10,-17,-2,5
O=C(N/N=C/c1ccc2cccc(OCc3ccccc3)c2n1)c1ccc(Br)cc1,-14,-15,-24,-5,12
CCCNC(=O)C1(C)CCCN(Cc2cccc(C#N)c2)C1 (stereo not given),nt,nt,nt,-4,nt
CC(=O)Nc1ccc(NC2CCCCC2NS(=O)(=O)c2ccc(Cl)cc2)cc1 (stereo not given),-12,0,-26,4,4
CC1Cc2ccccc2N1C(=O)C1CCCN(S(=O)(=O)c2cccc3cccnc23)C1 (stereo not given),-6,-10,-17,-2,58*
CC(C)c1onc(C(=O)NC2CCCCC2)c1[N+](=O)[O-],-8,18*,-14,-3,8
Cc1ccc(C(=O)NNC(=S)NC(=O)c2ccc(Cl)cc2)cc1,71*,13,34*,-5,3
CN(C)c1ccc(/C=C/c2ccc3ccccc3[n+]2C)cc1,14,0,0,0,163*
CC(OC(=O)CCCC(=O)Nc1ccc(F)cc1)C(=O)c1ccccc1 (stereo not given),-26,-1,-11,-11,20
O=C(Nc1ccccn1)c1ccc([N+](=O)[O-])o1,-6,-6,-1,nt,72*
COc1cccc(/C=N/Nc2ncnc(N)c2[N+](=O)[O-])c1OC,-8,-10,-7,nt,38
